# Measurements reported in ChEMBL document CHEMBL1144138, “Cytotoxic terpenoids from the Formosan soft coral Nephthea brassica” (1999).
# How the values were obtained:
# Assay type in all cases: functional
# A549 = assay: Cytotoxicity against human A549 cells after 6 days by MTT assay; settings: A549, 144 h, read-out: ED50 (the source's name)
# Outline: (§1)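 Cells were adapted to RPMI 1640 with 10% FCS and 1 mM […], then grown at 37 °C in 5% CO2. Seeding per well was 750 for A549, 750 for HT-29, 2000 for KB and 1500 for P-388. Three to eight concentrations spanning an 8- to 128-fold range were tested. After exposure, 1 mg/mL MTT was added for 4 h at 37 °C, formazan was dissolved in DMSO, and A540 was read. ED50 is the concentration giving 50% absorbance reduction versus untreated cells.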
# KB = assay: Cytotoxicity against human KB cells after 3 days by MTT assay; settings: 72 h, read-out: ED50 (the source's name); outline: as §1
# P388 = assay: Cytotoxicity against mouse P388 cells after 3 days by MTT assay; settings: P388, 72 h, read-out: ED50 (the source's name); outline: as §1
# HT-29 = assay: Cytotoxicity against human HT-29 cells after 6 days by MTT assay; settings: HT-29, 144 h, read-out: ED50 (the source's name); outline: as §1
SMILES,EC50 (A549) [µg/mL],EC50 (KB) [µg/mL],EC50 (P388) [µg/mL],EC50 (HT-29) [µg/mL]
C=C[C@]1(C)CC[C@H](C(=C)C)C[C@@H]1C(=C)C,> 50,> 50,0.92,> 50
C=C(C)C1CC[C@@]2(C)CCC[C@@](C)(OC(C)=O)[C@@H]2C1 (stereo partly specified),0.12,> 50,2.44,> 50
C=C(C)C1CC[C@@]2(C)CCC[C@@](C)(O)[C@@H]2C1 (stereo partly specified),> 50,> 50,3.86,> 50
C/C1=C\CC/C(C)=C/[C@H](O)C(C(C)(C)O)CC/C(C)=C/CC1 (stereo partly specified),0.71,0.23,1.8,1.02
CC(=O)OC(C)(C)C1CC/C(C)=C/CC/C(C)=C/CCC2=C[C@@H]1OC2=O (stereo partly specified) [BRASSICOLIDE ACETATE],3.03,0.72,1.2,0.81
C/C1=C\CCC2=C[C@H](OC2=O)C(C(C)(C)O)CC/C(C)=C/CC1 (stereo partly specified) [BRASSICOLIDE],> 50,2.4,2.44,5.81
C=C(C)[C@H]1C/C=C(\C)CC/C=C(\C)CC/C=C(\C)CC1 [CEMBRENE_A],1.11,3.73,1.1,3.42
C=C(C)[C@@H]1CC/C(C)=C/CC/C(C)=C/CC[C@]2(C)O[C@H]2C1 [EPOXYCEMBRENE A],3.61,3.41,0.4,2.72
C/C1=C\CC/C(C)=C/CC(C(C)(C)O)CC/C(C)=C/CC1 (stereo unspecified) [NEPHTHENOL],2.72,1.81,0.42,3.01
